ChEMBL document CHEMBL4130542, “Daedophamide, a Cytotoxic Cyclodepsipeptide from a Daedalopelta sp. Sponge Collected in Indonesia” (2017)

What was measured:
Format in all cases: functional
MDA-MB-231 = assay: Cytotoxicity against human MDA-MB-231 cells after 48 hrs by sulforhodamine B assay; details: MDA-MB-231, 48 h; for CC50: read-out: LC50 (the source's name)
In short: (§1)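 Human carcinoma lines (A-549 lung, MDA-MB-231 breast adenocarcinoma, HT-29 colorectal, PSN-1 pancreas). Cell survival estimated with the NCI algorithm. Three dose-response parameters derived: GI50 (50% growth inhibition vs control cells), TGI (total growth inhibition vs control) and LC50 (50% cell death vs control). GI50 calculated by a literature procedure.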

HT-29 = assay: Cytotoxicity against human HT-29 cells after 48 hrs by sulforhodamine B assay; details: HT-29, 48 h; for CC50: read-out: LC50 (the source's name); in short: as §1
A549 = assay: Cytotoxicity against human A549 cells after 48 hrs by sulforhodamine B assay; details: A549, 48 h; for CC50: read-out: LC50 (the source's name); in short: as §1
PSN1 = assay: Cytotoxicity against human PSN1 cells after 48 hrs by sulforhodamine B assay; details: PSN1, 48 h; for CC50: read-out: LC50 (the source's name); in short: as §1

SMILES	GI50 (MDA-MB-231) [nM]	TGI (MDA-MB-231) [nM]	CC50 (MDA-MB-231) [nM]	GI50 (HT-29) [nM]	TGI (HT-29) [nM]	CC50 (HT-29) [nM]	GI50 (A549) [nM]	TGI (A549) [nM]	CC50 (A549) [nM]	GI50 (PSN1) [nM]	TGI (PSN1) [nM]	CC50 (PSN1) [nM]
CO[C@H](C)[C@@H]1NC(=O)[C@H](CCC(N)=O)N(C)C(=O)[C@H](CC(C)C)NC(=O)[C@@H](CCCNC(=N)N)NC(=O)[C@@H](CO)NC(=O)[C@H](NC(=O)[C@@H](NC(=O)[C@H](O)[C@H](O)[C@H](CCCNC(=N)N)NC(=O)[C@@H](C)NC(=O)[C@H](C)[C@H](O)[C@H](C)C[C@H](C)CC(C)C)[C@@H](C)[C@@H](C)C(N)=O)[C@@H](C)OC(=O)[C@@H]2CCCCN2C(=O)[C@@H](CC(=O)O)NC1=O	300	600	900	600	800	1300	400	500	700	200	300	600
COc1cccc2c1C(=O)c1c(O)c3c(c(O)c1C2=O)C[C@@](O)(C(=O)CO)C[C@@H]3O[C@H]1C[C@H](N)[C@H](O)[C@H](C)O1 [DOXORUBICIN]	200	500	2400	300	900	> 17200	200	900	> 17200	200	500	3100
